Series [1] addresses Acyl-CoA (8-3)-desaturase (Rattus norvegicus) (UniProt Q920R3). Description: Inhibition of delta5 desaturase in Sprague-Dawley rat liver microsome at 10 uM. Format: microsomes. (In general: Liver microsomes are vesicles of endoplasmic reticulum, rich in cytochrome P450 enzymes.)
Another series concerns the target T1, Stearoyl-CoA desaturase (Homo sapiens, UniProt O00767).
T1 sequence (O00767 whole entry): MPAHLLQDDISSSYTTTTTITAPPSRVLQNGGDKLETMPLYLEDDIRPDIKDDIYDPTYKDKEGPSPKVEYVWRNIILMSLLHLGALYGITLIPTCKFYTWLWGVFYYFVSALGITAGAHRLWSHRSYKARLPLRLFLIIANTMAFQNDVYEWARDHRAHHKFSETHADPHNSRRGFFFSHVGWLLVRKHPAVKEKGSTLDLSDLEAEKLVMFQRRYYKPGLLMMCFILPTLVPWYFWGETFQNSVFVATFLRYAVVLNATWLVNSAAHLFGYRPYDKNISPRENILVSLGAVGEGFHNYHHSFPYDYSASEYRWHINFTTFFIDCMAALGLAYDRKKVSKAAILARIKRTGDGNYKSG
As to the kind of experiment: Inhibition of SCD1 in human HepG2 cells using [14C]-stearate substrate assessed as decreased production of [14C]-oleic acid after 24 hrs. The class given is cell-based.

The target of series [2] is Acyl-CoA 6-desaturase (Rattus norvegicus) (UniProt Q9Z122). Description: Inhibition of delta6 desaturase in Sprague-Dawley rat liver microsome using cis,cis-9,12-octadecadienoic acid substrate at 10 uM.
The next series has as its target T2, Acyl-CoA desaturase 1 (Mus musculus, UniProt P13516).
T2 sequence (P13516 whole entry): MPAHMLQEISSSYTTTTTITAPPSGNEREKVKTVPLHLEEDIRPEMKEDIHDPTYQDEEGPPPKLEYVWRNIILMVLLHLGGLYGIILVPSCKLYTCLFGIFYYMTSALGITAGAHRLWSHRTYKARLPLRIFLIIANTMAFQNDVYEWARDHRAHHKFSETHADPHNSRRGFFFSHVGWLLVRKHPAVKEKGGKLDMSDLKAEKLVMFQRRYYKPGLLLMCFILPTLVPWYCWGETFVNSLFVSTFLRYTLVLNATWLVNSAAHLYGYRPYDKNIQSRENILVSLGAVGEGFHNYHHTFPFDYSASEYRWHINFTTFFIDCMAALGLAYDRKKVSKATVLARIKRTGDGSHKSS
As to the kind of experiment: Inhibition of SCD1 in ICR mouse liver microsome using [9,10 3H]- stearoyl-Coenzyme A substrate assessed as decreased production of tritiated water after 20 min by scintillation counting analysis.

Series [3] can be described thus: Apparent permeability from basolateral to apical side in human Caco2 cells. Format: ADME, cell-based. The following applies: Caco-2. In short, it runs like this:
(§1)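 Caco-2 monolayers; apparent permeability a-to-b and b-to-a reported in 10⁻⁶ cm/s.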
(Caco-2 monolayers are a common model of the intestinal barrier.)

The nature of series [4]: Metabolic stability in rat liver microsome after 30 mins by LC/MS/MS analysis. Format: ADME. Conditions: liver microsomes, read-out: Stability. In short, it runs like this: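 Compound incubated 30 min with rat liver microsomes; percent parent remaining by LC/MS/MS.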
Series [5] is described as follows: Apparent permeability from apical to basolateral side in human Caco2 cells. Format: ADME, cell-based. Conditions: Caco-2. In short, it runs like this:
as §1

A short description of series [6]: Oral bioavailability in Lewis rat at 10 mg/kg. Format: ADME, organism-based. Conditions: in vivo. In short, it runs like this:
(§2)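 Lewis rats, IV 3 mg/kg and PO 10 mg/kg unless otherwise stated (some at PO 5 mg/kg, IV 1 mg/kg, or IV 1/PO 2 mg/kg). At least two rats IV, three rats PO, averaged. Plasma t1/2 (h), AUC 0–∞ (μM·h), Vss (L/kg), clearance ((L/h)/kg), Cmax (μM), Tmax (h), oral bioavailability (%).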

A short description of series [7]: Cmax in Lewis rat at 10 mg/kg, po. Format: ADME, organism-based. Conditions: in vivo. On the set-up: dose 10 mg/kg, route oral. In short, it runs like this:
as §2

The nature of series [8]: Tmax in Lewis rat at 10 mg/kg, po. On the set-up: dose 10 mg/kg, route oral. The class given is ADME, organism-based. The following applies: in vivo. In short, it runs like this:
as §2

The nature of series [9]: Clearance in Lewis rat at 3 mg/kg, iv. The class given is ADME, organism-based. On the set-up: dose 3 mg/kg, route intravenous. The following applies: in vivo. In short, it runs like this: as §2
A short description of series [10]: Volume of distribution at steady state in Lewis rat at 3 mg/kg, iv. The class given is ADME, organism-based. On the set-up: dose 3 mg/kg, route intravenous. The following applies: in vivo, read-out: Vdss. In short, it runs like this:
as §2

The nature of series [11]: Half life in Lewis rat at 3 mg/kg, iv. The class given is ADME, organism-based. On the set-up: dose 3 mg/kg, route intravenous. The following applies: in vivo. In short, it runs like this: as §2
A further series concerns Rattus norvegicus. As to the kind of experiment: In vivo inhibition of SCD1 in Lewis rat liver microsome at 15 mg/kg, ip administered qd for 2 days. The class given is functional. Conditions: 48 h, route intraperitoneal. In short, it runs like this:
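Lewis rats fed high-carbohydrate diet for one week, fasted 4 h, then dosed orally (0.1–1 mg/kg in 0.2% Tween 20/1% CMC; n = 4), killed 4 h later; ip arm 15 mg/kg once daily for two days. Liver microsomes prepared, SCD1 activity measured by tritiated water release from [9,10-3H]stearoyl-CoA. Mean ± SD of at least four rats.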

The source made the active and inactive calls.

Acyl-CoA 6-desaturase (Rattus norvegicus), sequence (Q9Z122 whole entry, looked up): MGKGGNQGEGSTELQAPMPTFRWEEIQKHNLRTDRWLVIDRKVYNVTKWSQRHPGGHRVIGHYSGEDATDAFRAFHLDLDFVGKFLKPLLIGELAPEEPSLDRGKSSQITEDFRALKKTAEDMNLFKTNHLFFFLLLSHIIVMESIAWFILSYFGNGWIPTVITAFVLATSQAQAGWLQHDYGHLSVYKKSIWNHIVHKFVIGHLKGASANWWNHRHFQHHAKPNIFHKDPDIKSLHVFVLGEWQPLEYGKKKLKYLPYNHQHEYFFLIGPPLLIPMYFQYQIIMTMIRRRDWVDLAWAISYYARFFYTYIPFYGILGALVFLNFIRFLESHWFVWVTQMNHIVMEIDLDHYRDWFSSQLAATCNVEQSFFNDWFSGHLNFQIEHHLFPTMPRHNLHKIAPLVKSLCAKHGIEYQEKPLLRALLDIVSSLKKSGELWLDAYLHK
Acyl-CoA (8-3)-desaturase (Rattus norvegicus), sequence (Q920R3 whole entry, looked up): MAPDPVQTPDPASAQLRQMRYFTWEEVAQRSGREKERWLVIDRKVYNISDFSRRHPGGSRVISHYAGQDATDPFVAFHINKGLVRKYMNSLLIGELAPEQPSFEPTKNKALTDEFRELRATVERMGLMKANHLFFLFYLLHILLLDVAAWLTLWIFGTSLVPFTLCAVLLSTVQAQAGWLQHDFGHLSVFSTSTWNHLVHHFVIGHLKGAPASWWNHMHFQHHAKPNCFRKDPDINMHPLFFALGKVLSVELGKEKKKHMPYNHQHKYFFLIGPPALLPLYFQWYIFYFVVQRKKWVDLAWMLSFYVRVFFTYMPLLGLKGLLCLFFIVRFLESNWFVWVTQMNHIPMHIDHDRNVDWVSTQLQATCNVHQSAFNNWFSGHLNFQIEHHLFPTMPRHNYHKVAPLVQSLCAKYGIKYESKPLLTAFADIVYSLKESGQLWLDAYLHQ

The term IC50 denotes the concentration that gives 50% inhibition. With `O=C(NCCC1CC1)c1ccc(N2CCN(C(=O)c3cc(Cl)ccc3Cl)CC2)nn1`, the inhibition result in series [1] and in series [2] was “inactive” in each case. Also, the IC50 on Stearoyl-CoA desaturase is 101 nM; on Acyl-CoA desaturase 1, 34 nM.

A word on the Papp B→A: it is the apparent permeability from the basolateral to the apical side of a cell layer. The term Papp A→B denotes how fast a substance crosses the layer from the apical side. Consider `O=C(NCCC1CC1)c1ccc(N2CCN(C(=O)c3cc(F)ccc3Cl)CC2)nn1`, for which the inhibition result in [1] and in series [2] was “inactive” throughout. Moreover, the Papp B→A in [3] was found to be 29 ×10⁻⁶ cm/s. The remaining at 0.5 h in series [4] was found to be 66%. Besides, the Papp A→B in series [5] was determined as 28 ×10⁻⁶ cm/s. Also, the figures for the IC50 on Stearoyl-CoA desaturase and on Acyl-CoA desaturase 1 were 192 nM and 62 nM, respectively.

Turning to `O=C(NCCC1CC1)c1ccc(N2CCN(C(=O)c3cnc(Cl)nc3C(F)(F)F)CC2)nn1`, the inhibition entry in series [1] and in series [2] was “inactive” each time. For the same compound, the results for the IC50 on Stearoyl-CoA desaturase and on Acyl-CoA desaturase 1 were 5870 nM and 321 nM, respectively.

Take `CC(C(=O)N1CCN(c2ccc(C(=O)NCCC3CC3)nn2)CC1)(C(F)(F)F)C(F)(F)F`: the inhibition entry in series [1] and in [2] was “inactive” each time. The IC50 is 119 nM at Stearoyl-CoA desaturase and 113 nM on Acyl-CoA desaturase 1.

Turning to `O=C(NCCC1CC1)c1ccc(N2CCN(C(=O)c3ccoc3C(F)(F)F)CC2)nn1`, the inhibition result in series [1] and in [2] was “inactive” in each case. For the same compound, the IC50 on Stearoyl-CoA desaturase worked out at 290 nM.

Usually bioavailability stands for the share of a dose that reaches the circulation, judged against a reference dose that is usually intravenous. As usually defined, the Cmax is the peak of the concentration-time curve. For orientation: Tmax means the time from dosing to the highest level. One may read the clearance as the rate of elimination divided by the concentration. A low value points to a low capacity for elimination. As a reminder, the half-life is the time needed for the level to fall by half in the phase considered. A word on the inhibition in vivo: it is the share of the control response that was lost under treatment. Turning to `O=C(CNC(=O)c1ccc(N2CCN(C(=O)c3ccccc3C(F)(F)F)CC2)nn1)c1ccccc1`, the inhibition result in series [1] and in [2] was “inactive” in each case. Moreover, in series [6], the bioavailability came out at 42%. Also, the Cmax in series [7] was found to be 1900 nM. Moreover, in series [8], the Tmax was 3.3 h. In series [9], this compound had a clearance of 4.67 mL/min/kg. In [10], the Vd came out at 0.7 L/kg. The half-life in series [11] is 1.8 h. This compound also gave an inhibition in vivo at 15 mg/kg with Rattus norvegicus of over 60%. Also, the Papp B→A in [3] worked out at 23 ×10⁻⁶ cm/s. For the same compound, the remaining at 0.5 h in [4] came to 63%. Further, in [5], the Papp A→B is 22 ×10⁻⁶ cm/s. The IC50 on Acyl-CoA desaturase 1 was found to be 42 nM.
